The text below walks through data of ChEMBL document CHEMBL4411275, “Design, synthesis and biological evaluation of quinoline-indole derivatives as anti-tubulin agents targeting the colchicine binding site” (Eur J Med Chem, 2019).

Each structure is given as a SMILES string.

Data set [1] has as its system K562. Kind of data set: Antiproliferative activity against human K562 cells after 72 hrs by MTT assay. It counts as functional, cell-based. Particulars: K562, 72 h. The method, boiled down:
(§1)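 Cells preincubated 24 h at 37 °C, 5% CO₂. Compounds added at several concentrations in medium with 0.1% DMSO for 72 h. MTT (5 mg/mL in PBS) then added for 4 h, and optical density read at 490 nm. IC50 taken from dose-response curves; mean ± SD of at least three independent experiments.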

Data set [2] relates to HCT-8. Nature of the data set: Antiproliferative activity against human HCT8 cells after 72 hrs by MTT assay. In kind it is functional, cell-based. Particulars: HCT-8, 72 h. The method, boiled down:
as §1

Data set [3] deals with A549. Kind of data set: Antiproliferative activity against human A549 cells after 72 hrs by MTT assay. It counts as functional, cell-based. The settings on record: A549, 72 h. The method, boiled down:
as §1
For orientation: Tetrazolium dyes change colour on reduction, which living cells bring about.

A short description of data set [4]: Antiproliferative activity against human taxol-resistant HCT8/T cells after 72 hrs by MTT assay. It counts as functional. Particulars: HCT-8, 72 h. The method, boiled down:
as §1

A short description of data set [5]: Drug resistance index, ratio of IC50 for taxol-resistant human HCT8/T cells to IC50 for human HCT8 cells. In kind it is functional. In outline: (§2)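 Resistant and parental sensitive lines exposed to a range of compound concentrations in medium with 0.1% DMSO for 72 h at 37 °C, 5% CO2, after 24 h pre-culture. MTT added for 4 h, absorbance read at 490 nm. IC50 from dose-response curves, at least three independent experiments. DRI = IC50 resistant / IC50 parental.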

In data set [6] the test system is A549/TR. Nature of the data set: Antiproliferative activity against human taxol-resistant A549/TR cells after 72 hrs by MTT assay. It counts as functional, cell-based. In outline: as §1
A short description of data set [7]: Drug resistance index, ratio of IC50 for taxol-resistant human A549/TR cells to IC50 for human A549 cells. It counts as functional. In outline:
as §2

A short description of data set [8]: Toxicity in ICR mouse xenografted with […] cells assessed as body weight loss at 6 mg/kg, iv administered every 2 days for 21 days. In kind it is organism-based. The settings on record: in vivo. The method, boiled down: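 Five-week-old male ICR mice inoculated subcutaneously in the right flank with 1×10^6 H22 cells. Randomised after one day into groups of eight. Dosed intravenously every 2 days for three weeks. Tumour volume and body weight recorded every 2 days. Tumours then excised and weighed; inhibition (%) = (1 − mean treated tumour weight / mean control tumour weight) × 100.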

For data set [9], the system named is H22 (Mus musculus). Nature of the data set: Antitumor activity against mouse H22 cells xenografted in ICR mouse assessed as reduction in tumor weight at 6 mg/kg, iv administered every 2 days for 21 days relative to control. More on the design: scale not given: the % may be the effect or the level left.
Data set [10] deals with HepG2. Nature of the data set: Antiproliferative activity against human HepG2 cells after 72 hrs by MTT assay. It counts as functional, cell-based. The settings on record: HepG2, 72 h. The method, boiled down: as §1
The test system of data set [11] is KB. Nature of the data set: Antiproliferative activity against human KB cells after 72 hrs by MTT assay. In kind it is functional, cell-based. The method, boiled down: as §1
The test system of data set [12] is MDA-MB-231. Nature of the data set: Antiproliferative activity against human MDA-MB-231 cells after 72 hrs by MTT assay. In kind it is functional, cell-based. Particulars: MDA-MB-231, 72 h. In outline:
as §1

In data set [13] the test system is L02. Nature of the data set: Antiproliferative activity against human LO2 cells after 72 hrs by MTT assay. In kind it is cell-based. Particulars: L02, 72 h. In outline: as §1
For data set [14], the system named is H22 (Mus musculus). Kind of data set: Antiproliferative activity against mouse H22 cells after 72 hrs by MTT assay. Particulars: H22, 72 h.
In data set [15] the test system is Bel-7402. Kind of data set: Antiproliferative activity against human Bel7402 cells after 72 hrs by MTT assay. In kind it is functional, cell-based. The settings on record: Bel-7402, 72 h. The method, boiled down:
as §1

A short description of data set [16]: Antiproliferative activity against human ADR-resistant Bel7402/ADR cells after 72 hrs by MTT assay. It counts as functional. Particulars: Bel-7402, 72 h. The method, boiled down: as §1
Data set [17] can be described thus: Drug resistance index, ratio of IC50 for ADR-resistant human Bel7402/ADR cells to IC50 for human Bel7402 cells. In kind it is functional. In outline: as §2
Data set [18] has as its system K562/VCR. Nature of the data set: Antiproliferative activity against human VCR-resistant K562/VCR cells after 72 hrs by MTT assay. In kind it is functional, cell-based. In outline: as §1
Data set [19] concerns H22 (Mus musculus). Nature of the data set: Antitumor activity against mouse H22 cells xenografted in ICR mouse assessed as reduction in tumor weight at 20 mg/kg/day, iv for 21 days relative to control. The arrangement: scale not given: the % may be the effect or the level left.
Data set [20] can be described thus: Drug resistance index, ratio of IC50 for VCR-resistant human K562/VCR cells to IC50 for human K562 cells. It counts as functional.
In data set [21] the target is Tubulin (Sus scrofa, UniProt P02554+P02550). Kind of data set: Inhibition of porcine brain tubulin polymerization preincubated for 30 mins and measured every 2 mins for 60 mins by spectrophotometric analysis.
Data set [22] deals with T1, Tubulin (Sus scrofa) (UniProt P02554+P02550). Nature of the data set: Inhibition of [3H]-colchicine binding to biotinylated porcine tubulin at 1 uM after 2 hrs by SPA relative to control. It counts as protein assay. In outline: (§3)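 Scintillation proximity assay: 0.08 μM [3H]colchicine incubated with biotinylated porcine tubulin (0.5 μg) and test compound for 2 h at 37 °C in 80 mM PIPES pH 6.8, 1 mM EGTA, 10% glycerol, 1 mM MgCl2, 1 mM GTP. Streptavidin SPA beads then added, and bound radioactivity counted by scintillation counter.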

In data set [23] the target is T1, Tubulin (Sus scrofa). Nature of the data set: Inhibition of [3H]-colchicine binding to biotinylated porcine tubulin at 5 uM after 2 hrs by SPA relative to control. In kind it is protein assay. The method, boiled down:
as §3

T1 sequence (P02550 whole entry, looked up): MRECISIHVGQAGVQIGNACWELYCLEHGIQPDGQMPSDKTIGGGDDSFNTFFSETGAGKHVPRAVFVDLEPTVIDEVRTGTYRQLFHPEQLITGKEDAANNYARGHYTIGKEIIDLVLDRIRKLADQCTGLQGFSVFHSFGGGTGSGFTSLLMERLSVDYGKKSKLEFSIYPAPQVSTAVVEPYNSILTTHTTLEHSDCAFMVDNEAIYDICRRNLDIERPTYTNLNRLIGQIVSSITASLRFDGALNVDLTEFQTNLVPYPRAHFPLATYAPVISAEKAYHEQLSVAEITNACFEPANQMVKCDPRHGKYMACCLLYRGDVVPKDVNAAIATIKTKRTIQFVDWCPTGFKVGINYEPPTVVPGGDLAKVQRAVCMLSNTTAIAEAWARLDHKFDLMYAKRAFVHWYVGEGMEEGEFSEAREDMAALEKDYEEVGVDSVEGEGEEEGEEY
T1 sequence (P02554 whole entry, looked up): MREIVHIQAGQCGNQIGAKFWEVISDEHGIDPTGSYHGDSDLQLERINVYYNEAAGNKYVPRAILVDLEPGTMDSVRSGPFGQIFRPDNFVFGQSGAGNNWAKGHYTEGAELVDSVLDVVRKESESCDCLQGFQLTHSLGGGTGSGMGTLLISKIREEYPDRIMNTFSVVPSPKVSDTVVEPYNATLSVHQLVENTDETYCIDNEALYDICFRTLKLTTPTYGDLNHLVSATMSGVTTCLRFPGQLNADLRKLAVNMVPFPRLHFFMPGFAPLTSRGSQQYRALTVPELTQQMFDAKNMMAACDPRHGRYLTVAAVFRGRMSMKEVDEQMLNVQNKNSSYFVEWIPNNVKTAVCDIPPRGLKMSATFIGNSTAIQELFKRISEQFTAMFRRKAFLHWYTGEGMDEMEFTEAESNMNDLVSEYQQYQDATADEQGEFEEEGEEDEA

Take `COc1ccc2c(ccn2C(=O)c2cc(C)nc3ccccc23)c1`: in data set [1], the IC50 – broadly, the concentration at which inhibition is half-maximal – is above 1000 nM.
As for `C=C(c1ccc2c(ccn2C)c1)c1ccnc2ccccc12`, in [1], the IC50 was 90 nM.
For `CC(=O)O[C@H]1C(=O)[C@@]2(C)[C@H]([C@H](OC(=O)c3ccccc3)[C@]3(O)C[C@H](OC(=O)[C@H](O)[C@@H](NC(=O)c4ccccc4)c4ccccc4)C(C)=C1C3(C)C)[C@]1(OC(C)=O)CO[C@@H]1C[C@@H]2O` [PACLITAXEL], the IC50 in data set [2] stood at 28 nM; in data set [3], 18 nM; in [4] it was 2590 nM; in [6], 1830 nM. Moreover, the “Ratio IC50” value is 92.5 in data set [5] and 101.6 in data set [7]. The Activity entry in data set [8] is listed as “Toxic”; in [9] it was 72.7%.
On to `C=C(c1cc(C)nc2ccccc12)c1c[nH]c2cc(OC)ccc12`, for which the IC50 in data set [1] was above 1000 nM.
As for `C=C(c1ccc2c(ccn2C(C)=O)c1)c1cc(C)nc2ccccc12`, inhibition in [1] was half-maximal at 179 nM (IC50).
As to `C=C(c1ccc2[nH]ccc2c1)c1cc(C)nc2ccccc12`, the IC50 in [1] was determined as 121 nM; in data set [10], 377 nM; in data set [11], 372 nM; in data set [2] it was 403 nM; in data set [12] it was 204 nM; in [13] it was 881 nM. Besides, in data set [14], the concentration for half-maximal inhibition (IC50) stood at 184 nM.
As to `C=C(c1ccc2c(ccn2C)c1)c1cc(OC)nc2ccccc12`, the IC50 in data set [1] was 46 nM; in data set [10], 53 nM; in [11], 84 nM; in data set [2] it was 103 nM; in [12] it was 112 nM; in data set [13], 197 nM. Also, the IC50 in data set [14] worked out at 105 nM.
As to `C=C(c1ccc2c(ccn2C)c1)c1cc(N(C)C)nc2ccccc12`, in data set [1], 171 nM corresponded to half-maximal inhibition (IC50).
Same read-out and setting: for `C=C(c1ccc2c(ccn2C)c1)c1cc(CO)nc2ccccc12` the value was 123 nM.
As to `COc1cccc2c1C(=O)c1c(O)c3c(c(O)c1C2=O)C[C@@](O)(C(=O)CO)C[C@@H]3O[C@H]1C[C@H](N)[C@H](O)[C@H](C)O1.Cl` [DOXORUBICIN HYDROCHLORIDE], the IC50 amounted to 274 nM in data set [15] and 1730 nM in data set [16]. Further, the “Ratio IC50” value in data set [17] was 6.3.
`COc1ccc2c(ccn2C(=O)c2cc(C)nc3ccccc23)c1N` gave an IC50 in data set [1] of 289 nM.
The same measure, in the same setting: for `C=C(c1cc(C)nc2ccccc12)c1cccc2c1ccn2C` the value was above 1000 nM.
In the case of `COc1ccc(/C=C\c2cc(OC)c(OC)c(OC)c2)cc1O` [COMBRETASTATIN A4], the 50% inhibitory concentration (IC50) in [1] was found to be 7 nM; in [10], 9 nM; in [2], 11 nM; in data set [12], 11 nM; in data set [13] it was 46 nM; in data set [3] it was 9 nM. For the same molecule, the IC50 in [15] came to 11 nM; in [4] it was 87 nM; in data set [6], 175 nM; in data set [18] it was 57 nM; in [16], 58 nM; in data set [14], 10 nM. The Activity in [19] turned out to be 51%.
Molecule `C=C(c1ccc2c(ccn2CC)c1)c1cc(C)nc2ccccc12` came in with an IC50 in data set [1] of 31 nM.
Still for that read-out and setting: to `C=C(c1ccc2c(ccn2C(=O)OC(C)(C)C)c1)c1cc(C)nc2ccccc12` belongs above 1000 nM.
For `C=C(c1ccc2c(ccn2C)c1)c1cc(C=O)nc2ccccc12`, the IC50 in data set [1] turned out to be 94 nM.
In the case of `CC[C@]1(O)C[C@H]2CN(CCc3c([nH]c4ccccc34)[C@@](C(=O)OC)(c3cc4c(cc3OC)N(C=O)[C@H]3[C@@](O)(C(=O)OC)[C@H](OC(C)=O)[C@]5(CC)C=CCN6CC[C@]43[C@@H]65)C2)C1` [VINCRISTINE], the IC50 in [1] is 21 nM; in [18], 5060 nM. In [20], the “Ratio IC50” value came to 241.
Turning to `C=C(c1ccc2c(ccn2C)c1)c1cc(C(N)=O)nc2ccccc12`, the IC50 in [1] came out at 282 nM.
For the molecule `Cc1cc(C(C)c2ccc3c(ccn3C)c2)c2ccccc2n1` (centres undefined), the IC50 in data set [1] amounted to 37 nM; in data set [10], 101 nM; in [11] it was 109 nM; in data set [2] it was 96 nM; in data set [12], 103 nM; in data set [13], 214 nM. Further, the IC50 in data set [14] was 120 nM.
As to `C=C(c1ccc2c(ccn2C)c1)c1cc(NC)nc2ccccc12`, the IC50 stood at 5 nM in data set [1]; 20 nM in data set [10]; 8 nM in data set [11]; 10 nM in data set [2]; 27 nM in data set [12]; 85 nM in data set [13]. This molecule also had a concentration for half-maximal inhibition (IC50) in data set [14] of 25 nM.
In turn, `COc1ccc2c(ccn2-c2cc(C)nc3ccccc23)c1N` had an IC50 in [1] of 79 nM.
On the same count and under the same terms, for `COc1ccc2c(C(C)c3cc(C)nc4ccccc34)c[nH]c2c1` (centres undefined) the value was above 1000 nM.
Turning to `C=C(c1ccc2c(ccn2C)c1)c1cc(C)nc2ccccc12`, the IC50 in data set [21] amounted to 2540 nM. The results for the inhibition in data set [22] and in data set [23] were 78.4% and 89.4%, respectively.
For the molecule `Cc1cc(C(C)c2cccc3c2ccn3C)c2ccccc2n1` (centres undefined), in [1], the IC50 was above 1000 nM.
With `C=C(c1cc(C)nc2ccccc12)c1cccc2[nH]ccc12`, the IC50 in data set [1] is above 1000 nM.
On the same count and under the same terms, to `COc1ccc2c(ccn2-c2cc(C)nc3ccccc23)c1` belongs above 1000 nM; to `C=C(c1ccc2c(ccn2C)c1)c1cc(C(F)(F)F)nc2ccccc12`, 446 nM; to `C=C(c1cc(C)nc2ccccc12)c1cn(C)c2cc(OC)ccc12`, 106 nM.
On to `COc1ccc(/C=C\c2cc(OC)c(OC)c(OC)c2)cc1OP(=O)([O-])[O-].[Na+].[Na+]` [FOSBRETABULIN DISODIUM], for which, in data set [19], the Activity came to 62.7%.
In data set [1], `C=C(c1ccc2c(ccn2CF)c1)c1cc(C)nc2ccccc12` displayed a half-inhibitory concentration (IC50) of 153 nM.
